Experimental data reported in ChEMBL document CHEMBL1145772, “Antiinflammatory, gastrosparing, and antiplatelet properties of new NO-donor esters of aspirin” (J Med Chem, 2003).

Columns and labels:
[1] = Percent unaltered compound in human serum after 1 hr of incubation; assay type: ADME; conditions: read-out: Unaltered compound
Procedure, shortened: (§1)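 Compound is incubated in human serum at 37 °C for 1 min or 1 h. Samples are then deproteinized with acetonitrile containing 0.1% TFA and centrifuged at 9600g for 10 min. The remaining intact compound is quantified by reversed-phase HPLC on an RP-18 column at 40 °C, using a 25–80% acetonitrile/0.1% TFA gradient, with UV detection at 224 nm.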

[2] = Percent unaltered compound in human serum after 1 min of incubation; assay type: ADME; conditions: read-out: Unaltered compound; procedure, shortened: as §1
Homo sapiens [3] = species on record: Homo sapiens; test: Inhibition of collagen-induced human platelet rich plasma aggregation at 50 uM concentration; assay type: functional
Procedure, shortened: (§2)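 Human platelet-rich plasma is prepared from citrated venous blood of drug-free healthy volunteers (at least 2 weeks) by spinning at 200g for 20 min. Compound is added 10 min before the agonist, either ADP or collagen at […]. Light-transmission aggregation is recorded under stirring at 1000 rpm, 37 °C, for 5 min. Inhibition is expressed relative to vehicle (<0.5% DMSO) controls. The top concentration is 50 µM. pIC50 is fitted by nonlinear regression when inhibition exceeds 50%.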

Homo sapiens [4] = species on record: Homo sapiens; test: Inhibition of ADP-induced human platelet rich plasma aggregation at 50 uM concentration; assay type: functional; procedure, shortened: as §2
[5] = NO release in the presence of 1:5 molar excess of L-cysteine, value expressed as % mol/mol of NO2-
Procedure, shortened: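 Compound is dissolved in pH 7.4 buffered water/methanol and incubated for 1 h at 37 °C with a 1:5 molar excess of L-cysteine (5 × 10^-4 M). Griess reagent is added, and absorbance at 540 nm is read after 10 min at room temperature. Nitrite is reported as % mol/mol, mean ± SEM.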

Homo sapiens [6] = species on record: Homo sapiens; test: Inhibition of ADP-induced human platelet rich plasma aggregation at 50 uM concentration in presence of 100 uM ODQ; assay type: functional
Procedure, shortened: (§3)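 Aggregation of human PRP is triggered by ADP or by collagen at […], and read by light transmission (stirring, 37 °C, 5 min). Compound is given 10 min before the agonist. The NO scavenger oxyhaemoglobin or the sGC inhibitor ODQ (100 µM) is included to probe NO/sGC involvement. The value is % inhibition versus vehicle control at the top tested concentration of 50 µM.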

Homo sapiens [7] = species on record: Homo sapiens; test: Inhibition of ADP-induced human platelet rich plasma aggregation at 50 uM concentration in presence of 40 uM HbO2; assay type: functional; procedure, shortened: as §3
Homo sapiens [8] = species on record: Homo sapiens; test: Inhibition of collagen-induced human platelet rich plasma aggregation at 50 uM concentration in presence of 40 uM HbO2; assay type: functional; procedure, shortened: as §3
Homo sapiens [9] = species on record: Homo sapiens; test: Inhibition of collagen-induced human platelet rich plasma aggregation at 50 uM concentration in presence of 100 uM ODQ; assay type: functional; procedure, shortened: as §3
Homo sapiens [10] = species on record: Homo sapiens; test: Inhibition of collagen-induced human platelet rich plasma aggregation; assay type: functional; procedure, shortened: as §2

| remaining at 1 h [1] [%] | remaining at 1 min [2] [%] | NO release [5] | Compound | inhibition at 50 µM (Homo sapiens [3]) [%] | inhibition at 50 µM (Homo sapiens [4]) [%] | Inhibition (Homo sapiens [6]) [%] | Inhibition (Homo sapiens [7]) [%] | Inhibition (Homo sapiens [8]) [%] | Inhibition (Homo sapiens [9]) [%] | Inhibition (Homo sapiens [10]) [%] |
| --- | --- | --- | --- | --- | --- | --- | --- | --- | --- | --- |
| 0 | 0 |  | CCCOC(=O)c1ccccc1OC(C)=O | 14.4 | 18.1 |  |  |  |  |  |
| 3.8 | 38.8 | 0.35 | CC(=O)Oc1ccccc1C(=O)OCCCOc1no[n+]([O-])c1-c1ccccc1 |  |  |  |  |  |  |  |
| 0 | 0 | 0.18 | CC(=O)Oc1ccccc1C(=O)OCCCO[N+](=O)[O-] | 12.3 | 18.3 |  |  |  |  |  |
| 3.9 | 39.3 |  | CC(=O)Oc1ccccc1C(=O)OCCCOc1nonc1-c1ccccc1 | 0.7 | 16.9 |  |  |  |  |  |
| 0 | 0 | 32.3 | CC(=O)Oc1ccccc1C(=O)OCc1no[n+]([O-])c1C#N |  |  |  |  |  |  |  |
| 8.1 | 47.6 |  | CC(=O)Oc1ccccc1C(=O)OCCCOc1nonc1S(=O)(=O)c1ccccc1 | 14.8 | 3.3 |  |  |  |  |  |
| 0 | 0 | 3.8 | CC(=O)Oc1ccccc1C(=O)OCc1no[n+]([O-])c1C(N)=O |  |  | 22.6 | 28.6 | 14.4 | 18.5 |  |
| 0 | 0 |  | CC(=O)Oc1ccccc1C(=O)OCc1nonc1C(N)=O | 16.7 | 7.6 |  |  |  |  |  |
| 0 | 0 |  | CC(=O)Oc1ccccc1C(=O)OCc1nonc1C | 1.5 | 23.2 |  |  |  |  |  |
| 0 | 2.5 | 0 | CC(=O)Oc1ccccc1C(=O)OCc1no[n+]([O-])c1C |  | 17.8 |  |  |  |  | 18.6 |
| 0 | 0 |  | CC(=O)Oc1ccccc1C(=O)OCc1nonc1C#N | 27.9 | 14.8 |  |  |  |  |  |
| 9.3 | 43.7 | 37.1 | CC(=O)Oc1ccccc1C(=O)OCCCOc1no[n+]([O-])c1S(=O)(=O)c1ccccc1 |  |  |  |  |  |  |  |
